ChEMBL document CHEMBL4011650, “3-Hydroxy-1H-quinazoline-2,4-dione as a New Scaffold To Develop Potent and Selective Inhibitors of the Tumor-Associated Carbonic Anhydrases IX and XII” (J Med Chem, 2017)
Calls of active or inactive are those of the source. No cut-off for these calls is given here.

Columns and labels:
Carbonic anhydrase 2 = Carbonic anhydrase 2 (Homo sapiens, UniProt P00918); assay: Inhibition of recombinant human carbonic anhydrase 2 preincubated for 15 mins prior to testing by phenol red based stopped-flow CO2 hydration assay
Carbonic anhydrase 1 = Carbonic anhydrase 1 (Homo sapiens, UniProt P00915); assay: Inhibition of recombinant human carbonic anhydrase 1 preincubated for 15 mins prior to testing by phenol red based stopped-flow CO2 hydration assay
Sequence of Carbonic anhydrase 1 (P00915 whole entry): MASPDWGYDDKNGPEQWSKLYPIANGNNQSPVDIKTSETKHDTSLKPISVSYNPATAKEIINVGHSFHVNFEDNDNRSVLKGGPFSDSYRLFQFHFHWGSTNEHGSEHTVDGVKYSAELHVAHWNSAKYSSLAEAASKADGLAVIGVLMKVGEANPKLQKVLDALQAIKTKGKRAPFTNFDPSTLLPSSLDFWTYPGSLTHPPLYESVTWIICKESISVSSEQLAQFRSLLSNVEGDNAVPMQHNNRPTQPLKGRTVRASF

Carbonic anhydrase 9 = Carbonic anhydrase 9 (Homo sapiens, UniProt Q16790)
HT-29 [1] = assay: Antiproliferative activity against human HT-29 cells assessed as cell viability at 300 uM after 72 hrs under hypoxic conditions by MTT assay relative to control; assay type: functional; conditions: HT-29, 72 h, read-out: Activity
How it was run: (§1)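 HT-29 cells were grown in high-glucose DMEM with 20% FBS, seeded at 1·10^4/well and dosed 24 h later. Incubation was in a hypoxic chamber (0.1% O2, 5% CO2, balance N2) for 16, 48 or 72 h. Cells were washed, given MTT 1 mg/ml for 30 min at 37 °C, and formazan was dissolved in DMSO and read at 550 nm. Viability is % of untreated control, mean ± S.E.M.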

HT-29 [2] = assay: Antiproliferative activity against human HT-29 cells assessed as cell viability at 300 uM after 48 hrs under hypoxic conditions by MTT assay relative to control; assay type: functional; conditions: HT-29, 48 h, read-out: Activity; how it was run: as §1
[3] = Antiproliferative activity against human HT-29 cells assessed as cell viability at 30 uM after 48 hrs under normoxic conditions by MTT assay relative to control; assay type: cell-based; conditions: read-out: Activity
How it was run: (§2)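 HT-29 cells in high-glucose DMEM with 20% FBS were seeded at 1·10^4/well and treated 24 h later. Incubation was under normoxia (20% O2, air with 5% CO2) at 37 °C for 16, 48 or 72 h. Viability was read by MTT reduction (1 mg/ml, 30 min), with formazan in DMSO read at 550 nm, relative to untreated control set at 100%. Quadruplicates on at least three cell batches.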

[4] = Antiproliferative activity against human HT-29 cells assessed as cell viability at 100 uM after 72 hrs under normoxic conditions by MTT assay relative to control; assay type: cell-based; conditions: read-out: Activity; how it was run: as §2
HT-29 [5] = assay: Antiproliferative activity against human HT-29 cells assessed as cell viability at 30 uM after 48 hrs under hypoxic conditions by MTT assay relative to control; assay type: functional; conditions: HT-29, 48 h, read-out: Activity; how it was run: as §1
[6] = Antiproliferative activity against human HT-29 cells assessed as cell viability at 30 uM after 72 hrs under normoxic conditions by MTT assay relative to control; assay type: cell-based; conditions: read-out: Activity; how it was run: as §2
[7] = Antiproliferative activity against human HT-29 cells assessed as cell viability at 300 uM after 48 hrs under normoxic conditions by MTT assay relative to control; assay type: cell-based; conditions: read-out: Activity; how it was run: as §2
[8] = Antiproliferative activity against human HT-29 cells assessed as cell viability at 300 uM after 72 hrs under normoxic conditions by MTT assay relative to control; assay type: cell-based; conditions: read-out: Activity; how it was run: as §2
HT-29 [9] = assay: Antiproliferative activity against human HT-29 cells assessed as cell viability at 100 uM after 48 hrs under hypoxic conditions by MTT assay relative to control; assay type: functional; conditions: HT-29, 48 h, read-out: Activity; how it was run: as §1
[10] = Antiproliferative activity against human HT-29 cells assessed as cell viability at 100 uM after 48 hrs under normoxic conditions by MTT assay relative to control; assay type: cell-based; conditions: read-out: Activity; how it was run: as §2
HT-29 [11] = assay: Antiproliferative activity against human HT-29 cells assessed as cell viability at 30 uM after 72 hrs under hypoxic conditions by MTT assay relative to control; assay type: functional; conditions: HT-29, 72 h, read-out: Activity; how it was run: as §1
HT-29 [12] = assay: Antiproliferative activity against human HT-29 cells assessed as cell viability at 100 uM after 72 hrs under hypoxic conditions by MTT assay relative to control; assay type: functional; conditions: HT-29, 72 h, read-out: Activity; how it was run: as §1
HT-29 [13] = assay: Antiproliferative activity against human HT-29 cells assessed as reduction in cell viability at 30 to 300 uM after 16 hrs under hypoxic conditions by MTT assay relative to control; assay type: functional, cell-based; how it was run: as §1
HT-29 [14] = assay: Antiproliferative activity against human HT-29 cells assessed as reduction in cell viability at 30 to 300 uM after 16 hrs under normoxic conditions by MTT assay relative to control; assay type: cell-based; conditions: ht-29, 16 h; how it was run: as §2

Ki (Carbonic anhydrase 2) [µM]	Ki (Carbonic anhydrase 1) [µM]	Ki (Carbonic anhydrase 9) [µM]	SMILES	viability at 300 µM (HT-29 [1]) [%]	viability at 300 µM (HT-29 [2]) [%]	viability at 48 h, 30 µM [3] [%]	viability at 72 h, 100 µM [4] [%]	viability at 30 µM (HT-29 [5]) [%]	viability at 72 h, 30 µM [6] [%]	viability at 48 h, 300 µM [7] [%]	viability at 72 h, 300 µM [8] [%]	viability at 100 µM (HT-29 [9]) [%]	viability at 48 h, 100 µM [10] [%]	viability at 30 µM (HT-29 [11]) [%]	viability at 100 µM (HT-29 [12]) [%]	Activity (HT-29 [13])	Activity (HT-29 [14])
> 10	> 10		O=c1[nH]c2cc(C(F)(F)F)c(-n3cnnc3)cc2c(=O)n1O														
> 10	> 10	0.0333	O=c1[nH]c2cc(Cl)c(-n3cnnc3)cc2c(=O)n1O														
> 10	> 10	0.0083	O=c1[nH]c2cc(Cl)c(-n3cccc3)cc2c(=O)n1O														
			CC(=O)Nc1nnc(S(N)(=O)=O)s1 [ACETAZOLAMIDE]	84.1	85.7	96.8	95.8	108	97.6	101	93.2	102	101	107	111		
> 10	> 10	0.0695	O=c1[nH]c2ccc(-n3cnnc3)cc2c(=O)n1O														
> 10	> 10	0.0082	O=c1[nH]c2cc(Cl)c(Cl)cc2c(=O)n1O	24.5	14.8	93.4	73.5	106	107	9.44	20.6	76	91	93.3	78.1		
> 10	> 10	0.0069	O=C(NCc1ccccc1)Nc1cc2c(=O)n(O)c(=O)[nH]c2cc1Cl														
> 10	> 10	0.0648	O=C(O)CCC(=O)Nc1ccc2[nH]c(=O)n(O)c(=O)c2c1														
> 10	> 10	0.0081	O=C(O)c1ccccc1C(=O)Nc1cc2c(=O)n(O)c(=O)[nH]c2cc1Cl														
> 10	> 10	0.007	O=C(O)CCC(=O)Nc1cc2c(=O)n(O)c(=O)[nH]c2cc1Cl														
> 10	> 10	0.0097	O=c1[nH]c2cc(C(F)(F)F)c([N+](=O)[O-])cc2c(=O)n1O	40.3	50.2	53.9	45.3	45.2	41.5	45.1	49.7	46.8	57.7	38.6	38.2		
> 10	> 10	0.0625	O=C(O)c1ccccc1C(=O)Nc1ccc2[nH]c(=O)n(O)c(=O)c2c1														
> 10	> 10	0.0267	O=C(NCc1ccccc1)Nc1ccc2[nH]c(=O)n(O)c(=O)c2c1	59.9	78.2	57.4	51.7	50.6	32.4	85.6	61.3	46	56.9	33.4	40.2	Active	Toxic
> 10	> 10	0.0749	O=c1[nH]c2cc(Cl)c(-n3ccnc3)cc2c(=O)n1O														
> 10	> 10	0.0079	O=C(O)c1ccc(C(=O)Nc2cc3c(=O)n(O)c(=O)[nH]c3cc2Cl)cc1														
> 10	> 10	0.273	Nc1ccc2[nH]c(=O)n(O)c(=O)c2c1														
> 10	> 10	0.0697	O=c1[nH]c2cc(Cl)ccc2c(=O)n1O														
> 10	> 10	0.0482	O=c1[nH]c2ccc(Cl)cc2c(=O)n1O														
> 10	> 10	0.0428	O=C(Nc1ccccc1)Nc1cc2c(=O)n(O)c(=O)[nH]c2cc1Cl														
> 10	> 10	0.0046	O=c1[nH]c2ccc([N+](=O)[O-])cc2c(=O)n1O	87.3	96.7	101	94.1	98.8	95.6	95.1	94.3	99.5	95.5	94.7	93.7		
> 10	> 10	0.208	COn1c(=O)[nH]c2cc(Cl)ccc2c1=O														
> 10	> 10	0.018	O=C(O)COn1c(=O)[nH]c2cc(Cl)c([N+](=O)[O-])cc2c1=O														
> 10	> 10	0.0083	O=C1C=CCN1c1cc2c(=O)n(O)c(=O)[nH]c2cc1Cl	65.2	88.9	48.5	57.3	50.6	36.4	106	68.3	60.1	56.2	20.6	45.7		
> 10	> 10	0.0077	O=c1[nH]c2cc(Cl)cc(Cl)c2c(=O)n1O	78.9	104	92.6	95.9	101	94.2	91	94.9	102	93.8	93	87		
> 10	> 10	0.0431	Nc1cc2c(=O)n(O)c(=O)[nH]c2cc1Cl														
> 10	> 10		O=c1[nH]c2cc(Cl)c([N+](=O)[O-])cc2c(=O)n1O	63.5	70.8	58.2	61.2	45.7	36.8	77.6	70.3	64.6	72.5	41.6	55.9		
> 10	> 10	0.48	O=c1[nH]c2ccccc2c(=O)n1O														
> 10	> 10	0.0588	O=C(Nc1cc2c(=O)n(O)c(=O)[nH]c2cc1Cl)c1ccccc1														
> 10	> 10	0.0082	O=c1[nH]c2cc(C(F)(F)F)ccc2c(=O)n1O														
> 10	> 10	0.301	O=C(Nc1ccccc1)Nc1ccc2[nH]c(=O)n(O)c(=O)c2c1														
